Columns and labels:
[1] = Toxicity in liver microsomes isolated from CYP activator dexamethasone-treated Sprague-Dawley rat assessed as induction of mitochondrial permeability transition by measuring mitochondrial swelling at 50 uM measured after 30 mins in absence of NADPH; set-up: species or system Microsome; conditions: 0.5 h
How it was run: (§1)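 Compound (50 µM) incubated with dexamethasone-treated rat liver microsomes at 37 °C, with or without NADPH, for 30 min. Isolated mitochondrial fraction then added. Swelling followed as absorbance change at 540 nm over time, and area over the curve integrated as the MPT index. Mean ± SD, n = 3.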

[2] = Toxicity in liver microsomes isolated from CYP activator dexamethasone-treated Sprague-Dawley rat assessed as induction of mitochondrial permeability transition by measuring mitochondrial swelling at 50 uM measured after 30 mins in presence of NADPH; set-up: species or system Microsome; conditions: 0.5 h; how it was run: as §1
[3] = biological target: T1, Solute carrier family 22 member 12 (Homo sapiens, UniProt Q96S37); assay: Inhibition of human URAT1 expressed in HEK293 cells assessed as inhibition of [14C]-urate uptake at 10 uM after 2 mins by beta-scintillation counting analysis; assay type: cell-based; conditions: hek293, 2 min
T1 sequence (Q96S37 whole entry): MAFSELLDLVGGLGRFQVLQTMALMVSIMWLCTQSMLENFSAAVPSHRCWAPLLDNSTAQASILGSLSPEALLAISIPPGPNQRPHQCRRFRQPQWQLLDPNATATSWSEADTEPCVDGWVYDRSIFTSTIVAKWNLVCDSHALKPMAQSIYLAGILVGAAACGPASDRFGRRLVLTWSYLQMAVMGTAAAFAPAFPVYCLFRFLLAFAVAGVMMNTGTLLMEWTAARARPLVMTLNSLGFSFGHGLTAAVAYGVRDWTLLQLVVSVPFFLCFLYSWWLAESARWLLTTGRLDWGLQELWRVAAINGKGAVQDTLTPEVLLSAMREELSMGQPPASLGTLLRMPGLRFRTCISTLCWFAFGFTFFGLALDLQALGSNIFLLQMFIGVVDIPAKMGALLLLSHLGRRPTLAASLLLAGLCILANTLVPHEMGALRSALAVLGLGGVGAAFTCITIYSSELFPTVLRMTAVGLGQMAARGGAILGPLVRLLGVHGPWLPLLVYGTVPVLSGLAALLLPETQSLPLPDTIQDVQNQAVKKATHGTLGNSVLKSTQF
How it was run: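 HEK cells overexpressing hURAT1; uric acid uptake measured in presence of compound at 10 µM. Uptake expressed as percent of vehicle control (0.5% DMSO, no inhibitor). Mean ± SD, n = 4.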

[4] = tested on: Hepatocyte; assay: Cytotoxicity in hepatocytes isolated from CYP activator dexamethasone-treated C57BL/6J mouse at 5 uM after 18 hrs by LDH assay relative to control; assay type: ADME, cell-based
How it was run: (§2)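 Hepatocytes from mice pretreated with dexamethasone to induce CYP enzymes; compounds at 1 or 5 µM. Cytotoxicity read as LDH release after drug exposure (text gives 16 hr, legend 18 hr). Values are averages of duplicate experiments.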

[5] = tested on: Hepatocyte; assay: Cytotoxicity in hepatocytes isolated from CYP activator dexamethasone-treated C57BL/6J mouse after 18 hrs by LDH assay relative to control; assay type: ADME, cell-based; how it was run: as §2
[6] = tested on: Hepatocyte; assay: Cytotoxicity in hepatocytes isolated from CYP activator dexamethasone-treated C57BL/6J mouse at 1 uM after 18 hrs by LDH assay relative to control; assay type: ADME, cell-based; how it was run: as §2
[7] = biological target: T2, URAT1 (SLC22A12) (Homo sapiens, UniProt Q96S37); assay: Inhibition of human URAT1 expressed in HEK293 cells assessed as [14C]-urate uptake at 10 uM after 2 mins by beta-scintillation counting analysis relative to control; assay type: cell-based; set-up: scale not given: the % may be the effect or the level left; conditions: HEK293 cells expressing human URAT1, probe [14C]-urate, read-out: Activity
T2 sequence (Q96S37 whole entry): T1 sequence (Q96S37 whole entry)

| SMILES | inhibition (INH) [3] | activity at 2 min, 10 µM [7] [%] | Activity [1] | Activity [2] | Activity [4] [%] | Activity [5] | Activity [6] [%] |
| --- | --- | --- | --- | --- | --- | --- | --- |
| CCc1oc2ccccc2c1C(=O)c1cc(O)cc(Br)c1 | Active | – | Non-Toxic | Non-Toxic | < 16 | – | – |
| CCc1oc2ccccc2c1C(=O)c1cc(O)c(Br)cc1Br | Active | – | Non-Toxic | Non-Toxic | < 16 | – | – |
| CCc1oc2ccccc2c1C(=O)c1cc(O)ccc1Br | Active | – | Non-Toxic | Non-Toxic | < 16 | – | – |
| CCc1oc2ccccc2c1C(=O)c1cc(Br)c(O)c(Br)c1 [BENZBROMARONE] | – | < 10 | Non-Toxic | Toxic | 52 | Dose-dependent effect | 27 |

Further lines, with some results ahead:

| inhibition (INH) [3] | activity at 2 min, 10 µM [7] [%] | SMILES | Activity [1] | Activity [2] | Activity [4] [%] | Activity [5] | Activity [6] [%] |
| --- | --- | --- | --- | --- | --- | --- | --- |
| Active | – | CCc1oc2ccccc2c1C(=O)c1cccc(O)c1Br | Non-Toxic | Non-Toxic | < 16 | – | – |
| Active | – | CCc1oc2ccccc2c1C(=O)c1ccc(Br)c(O)c1Br | Non-Toxic | Non-Toxic | < 16 | – | – |
| Active | – | CCc1oc2ccccc2c1C(=O)c1ccc(Br)c(O)c1 | Non-Toxic | Non-Toxic | < 16 | – | – |
